Measured values: paper PMC2193327 (The Journal of Experimental Medicine, 2001)
No end group written: not given here.

Target: HLA-B*3501 (Homo sapiens, UniProt P01889, A329T/A93T/A95T/C349S/D201E/D98Y/E176V/E187L/E204Q/E69T/I218V/K202T/L119I/Q94N/R155S/R180L/S121R/S35A/S48A/T118I/V127L/V306I/V36M/Y140S/Y91F)
Format: binding
How it was run: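 Human 721.221 cells expressing HLA-B*3501 were stripped of bound peptides with mild acid (pH 3.2). They were incubated overnight at 4°C with fluorescein-labelled reference peptide LPSC(FL)ADVEF (250 nM fixed) plus competitor peptides (>80% HPLC purity) from 50 to 0.09 μM. After washing, bound labelled peptide was measured by flow cytometry. IC50 (50% inhibition of reference binding) was taken from exponential regression curves.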

Molecule	IC50 [nM]
FPSDSWCYF [FPSDSWCYF, reference compound]	4100
LAAVVGLSPGEQEY [LAAVVGLSPGEQEY]	2600
LPAVVGLSAGEQEY [LPAVVGLSAGEQEY]	1100
APAVVGLSPGEQEY [APAVVGLSPGEQEY]	2800
LAAVVGLSAGEQEY [LAAVVGLSAGEQEY]	1700
LPAVVGASPGEQEY [LPAVVGASPGEQEY]	1300
LWAVVGLSPGEQEY [LWAVVGLSPGEQEY]	4700
LGAVVGLSPGEQEY [LGAVVGLSPGEQEY]	17400
LMAVVGLSPGEQEY [LMAVVGLSPGEQEY]	6500
CC(C)C[C@H](NC(=O)CNC(=O)[C@@H](NC(=O)[C@@H](NC(=O)[C@H](C)NC(=O)[C@@H]1CCCN1C(=O)[C@@H](N)CC(C)C)C(C)C)C(C)C)C(=O)N[C@@H](CO)C(=O)N1CCC[C@H]1C(=O)NCC(=O)N[C@@H](CCC(=O)O)C(=O)N[C@@H](CCC(N)=O)C(=O)N[C@@H](CCC(=O)O)C(=O)N[C@@H](Cc1ccc(O)cc1)C(=O)O [LPAVVGLSPGEQEY]	3100
